# Data published in ChEMBL document CHEMBL4480370, “Synthesis and preliminary evaluation of the anti-cancer activity on A549 lung cancer cells of a series of unsaturated disulfides” (2019).
# Active and inactive are the calls of the source. The calls are words filed in the database; no cut-off is given here.
# Legend:
# A549 [1] = experiment: Cytotoxicity against human A549 cells assessed as reduction in cell viability at 500 uM after 24 hrs by CellTiter-Glo luminescent assay; type: functional, cell-based
# Outline: (§1)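 A549 cells kept in RPMI 1640 with 10% fetal bovine serum and 100 units per ml penicillin–streptomycin. Each molecule was applied at 50, 100, 250 and 500 μM, with viability read at 24 or 48 h by CellTiter-Glo luminescence. Values are expressed relative to untreated control (C), as the mean of three repeats with relative standard deviation.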
# A549 [2] = experiment: Cytotoxicity against human A549 cells assessed as reduction in cell viability after 24 hrs by CellTiter-Glo luminescent assay; type: functional, cell-based; outline: as §1
# A549 [3] = experiment: Cytotoxicity against human A549 cells assessed as reduction in cell viability at 50 to 500 uM by CellTiter-Glo luminescent assay; type: functional, cell-based; conditions: TDE = time-dependent effect; outline: as §1
# A549 [4] = experiment: Cytotoxicity against human A549 cells assessed as reduction in cell viability at 50 uM after 48 hrs by CellTiter-Glo luminescent assay relative to control; type: functional; outline: as §1
# A549 [5] = experiment: Cytotoxicity against human A549 cells assessed as reduction in cell viability at 500 uM after 48 hrs by CellTiter-Glo luminescent assay relative to control; type: functional; outline: as §1
# A549 [6] = experiment: Cytotoxicity against human A549 cells assessed as reduction in cell viability after 48 hrs by CellTiter-Glo luminescent assay; type: functional, cell-based; outline: as §1
# A549 [7] = experiment: Cytotoxicity against human A549 cells assessed as reduction in cell viability at 250 uM after 48 hrs by CellTiter-Glo luminescent assay; type: functional, cell-based; outline: as §1
# A549 [8] = experiment: Cytotoxicity against human A549 cells assessed as reduction in cell viability at 100 to 250 uM after 48 hrs by CellTiter-Glo luminescent assay; type: functional, cell-based; outline: as §1
# A549 [9] = experiment: Cytotoxicity against human A549 cells assessed as reduction in cell viability at 50 to 500 uM after 24 hrs by CellTiter-Glo luminescent assay; type: functional, cell-based; outline: as §1
Compound,Activity (A549 [1]),Activity (A549 [2]),Activity (A549 [3]),Activity (A549 [4]),Activity (A549 [5]),further results
CCCC=CCSSCC=CCCC (mixture of isomers),Active,–,–,–,–,–
C=CCCSSCCC=C,–,Dose-dependent effect,Tde,68%,100%,Activity (A549 [6]): Dose-dependent effect; Activity (A549 [7]): Active
C=CCSSCC=C [DIALLYLDISULFIDE],–,Dose-dependent effect,Tde,54%,65%,–
CCC/C=C/CSSC/C=C/CCC,Active,–,–,–,–,–
C/C=C/CSSC/C=C/C,–,Dose-dependent effect,Tde,70%,84%,Activity (A549 [8]): Active
C=CCCCCSSCCCCC=C,–,–,–,–,–,Activity (A549 [9]): inactive
